# Autophagy mod: autophagy modulation, high-content screen; MEF GFP-LC3 puncta imaging; test concentration mostly 10 µM; calls only at 10 µM (by protocol); 0.98% of 190,000 active; AID 463193;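 active = percentage of spot-positive cells more than 3 SD above its plate mean, without a fluorescence outlier flag or 80% toxicity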;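 also: spot-positive cell cutoff set from DMSO-treated cells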
# SKKanGAS inh: SKKanGAS growth inhibition; S. pyogenes SKKanGAS, kanamycin growth, BacTiter-Glo, 6 h; inhibition, % at 7.5 µM; 1.3% of 300,000 active;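 active = mean replicate score, as percent of positive control median, at least 50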;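 also: strain carries kanamycin resistance gene driven by streptokinase promoter and grows in 40 µg/ml kanamycin; loss of luminescence reflects streptokinase promoter inhibition or plain growth inhibition; 0% = median of DMSO wells and 100% = positive control at its reference dose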
# Ins promoter up: MIN6 insulin promoter up-regulation; z-score at 5 µM; MIN6 insulin promoter-GFP reporter, high-content imaging; hits give high values; 0.3% of 190,000 active;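 active = z-score above 3 at 5 µM with at least 500 cells counted in the well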
# Rad51 HR inh: blocks human Rad51 in homologous recombination; Q06609; hRad51 DNA strand exchange, fluorescence dequenching; inhibition, % at 10 µM; 0.085% of 200,000 active; AID 1385;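 active = inhibition above 40% at the single screening dose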;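 also: 0% = DMSO control wells and 100% = blanks with heterologous ssDNA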
#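 Test system – preformed human Rad51 ssDNA filaments · Reagent – Donor/quencher-labelled 47-bp dsDNA substrate · Incubation – 37 °C 15-min filament assembly, 30-min compound preincubation, 15-min exchange · Signal – FRET fluorescence dequenching, excitation 485 nm, emission 520 nm · Read-out – percent inhibition from fluorescence, normalised to plate control and blank means · Benchmarks – plate control and blank wells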
# KCC2 mod: KCC2 (human) Cl- transport modulation; Q9H2X9; KCC2 cells, thallium flux FluoZin-2 fluorescence; B-score of Tl+ flux slope (higher = more flux/activation; lower = inhibition) at 10 µM; 2.2% of 190,000 active; AID 1456;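 active = thallium flux slope and its plate-corrected score both differing from the plate sample mean at a set confidence after two filtering rounds, in either direction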;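 also: slope of fluorescence scaled to starting intensity during 10 to 20 s after thallium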
# WT yeast gro inh: growth inhibition of WT yeast, mitochondrial fusion screen; mitochondrial fusion phenotypic screen, WT strain; inhibition, % at 10 µM; 2.1% of 190,000 active; in the data active = inhibition above about 58%; tested in S. cerevisiae
# * = called active by the depositor; i = inactive; . = no result shown; + = active, no number. Shown are actives, neighbours in structure and some others; about 4.2% of the full set was active somewhere.
SMILES,Autophagy mod,SKKanGAS inh,Ins promoter up,Rad51 HR inh,KCC2 mod,WT yeast gro inh
CC(C)(C)C1CCc2c(sc(NC(=O)c3cccs3)c2C(=O)N2CCCCC2)C1 (centres undefined),i,1.5,-0.85,3.9,.,61.7*
CC(C)=CCc1c(-c2ccc(O)cc2O)oc2c3c(cc(O)c2c1=O)OC(C)(C)C=C3,.,107.9*,.,-8.4,.,.
O=C(Nc1ccccc1-c1nc2ccccc2[nH]1)c1sc2ccccc2c1Cl,i,64.2*,-0.02,2.7,-0.45,9.5
O=C1N/C(=N\c2ccccn2)SC1Cc1ccccc1Cl (centres undefined),.,-2.1,-0.11,7.0,.,.
O=C(Nc1nnc(-c2ccccc2)o1)c1ccc(Cl)cc1,i,92.0*,-0.63,-7.0,64.3*,27.6
O=C(Nc1ccc(Cl)cc1)NC1CCCCC1Cc1ccco1 (centres undefined),i,37.3,-0.36,-2.0,-0.768,75.4*
Nc1ccc(C#Cc2ccc3oc4ccccc4c(=O)c3c2)cc1,.,96.6*,.,-1.4,.,.
CN1CCN(c2ccc(Cl)cc2NC(=O)c2ccc(S(=O)(=O)N(C)C)cc2)CC1,i,-0.6,.,3.8,0.11,5.3
COc1ccc(OC2CCN(S(=O)(=O)c3ccccc3)CC2)cc1,.,-3.5,.,.,.,.
COc1ccc(C2CC(=O)c3cnc(N4CCN(Cc5ccccc5)CC4)nc3C2)cc1 (centres undefined),i,56.0*,0.81,-2.9,-1.06,36.7
CCNc1nc(NCC)n2c(SCC(=O)Nc3ccccc3[N+](=O)[O-])nnc2n1,i,-1.2,0.38,5.1,0.829,-15.1
CCCCn1c(-c2csc(C(C)C)c2)n[nH]c1=S,i,-6.7,-0.07,6.5,20.5*,65.1*
CCN=C1S/C(=C\c2ccc(O)c(OCC)c2)C(=O)N1CC,i,3.1,-2.87,20.7,-1.58,-5.4
CCC(c1nnnn1CCOC)N(Cc1ccc(C)cc1)Cc1cc2cc(OC)ccc2[nH]c1=O (centres undefined),i,-4.1,0.5,-14.8,-3.13*,-8.0
CCOC(=O)Nc1nn(-c2ccc(C)cc2)c(=O)c(C#N)c1C,i,-4.7,1.07,25.0,-0.317,-33.6
CC1=C(C(=O)Nc2cc(C(=O)N3CCC(C)CC3)ccc2C)SCCO1,.,6.5,.,.,.,.
Cc1cc(/C=C2\SC(=S)NC2=O)c(C)n1-c1cccc(O)c1,.,81.5*,1.24,-105.9,-0.731,.
Cc1cc(N/N=C2\CC(C)CC(C)(C)C2)nc2ccccc12 (centres undefined),i,14.9,0.7,0.2,1.08,75.9*
CN(C)c1ccc(C(CNC(=O)c2ccc(-c3ccccc3)cc2)N2CCOCC2)cc1 (centres undefined),.,-6.3,.,.,.,.
Cc1ccc(NC(=O)C2CCN(S(=O)(=O)c3ccc4c(c3)OCCO4)CC2)nc1,.,1.2,.,.,.,.
CN1CCN(c2c(F)cc3c(=O)c(C(=O)O)cn4c3c2OCN4C)CC1,.,104.1*,0.19,14.6,0.577,.
CCCc1c(C(=O)N/N=C/c2ccco2)nnn1-c1nonc1N,.,-5.2,.,.,.,.
CCC(C)/C(C)=N/NC(=O)c1ccc(COc2ccc(Cl)c(C)c2)cc1 (centres undefined),i,.,.,14.8,-1.36,72.3*
FC(F)Oc1ccc(NC(=S)NCc2ccccc2)cc1,i,7.6,-0.24,-4.5,-0.785,0.3
CC(C)CCNC(=O)c1onc(CSc2nc3ccccc3[nH]2)c1C(=O)NCCC(C)C,.,11.5,.,.,.,.
SMILES,Autophagy mod,SKKanGAS inh,Ins promoter up,Rad51 HR inh,KCC2 mod,WT yeast gro inh
C/C(CC(=O)Nc1ccc(Cl)c(C(F)(F)F)c1)=N\NC(=O)c1cc2ccccc2cc1O,i,94.9*,0.03,.,-0.0118,20.9
Cc1ccc(NC(=O)CCC(=O)NNC(=O)COc2ccccc2)cc1C,i,-1.6,0.24,-1.6,-1.2,5.6
Cc1nnc(SCC(=O)NC(=O)Nc2ccc3c(c2)OCCO3)s1,+,20.7,-0.23,8.4,0.818,3.4
O=C(COc1ccccc1)Nc1nnc(-c2ccc(Cl)cc2)o1,.,43.5,.,.,.,.
Nc1nnc(Cc2ccc(Cl)cc2Cl)s1,i,-10.3,0.45,-3.2,-2.3,-8.7
Cc1cccc(NC(=O)CCC(=O)OCC(=O)c2ccc(Oc3ccc([N+](=O)[O-])cc3)cc2)c1,i,-4.1,-0.44,.,0.918,-6.3
COc1ccc(-c2nc(CN3CCN(c4cc(C)nc(C)c4)CC3)c(C)o2)c2ccccc12,i,-1.6,-0.25,10.6,1.5,36.5
O=C(N/N=C(\c1ccccc1)c1ccccn1)c1ccccc1Cl,.,65.6*,.,.,.,.
O=[N+]([O-])c1ccc(-c2cnc(SC(c3ccccc3)c3ccccc3)[nH]2)cc1,i,61.7*,-1,-17.4,0.259,48.3

# Screens deposited in PubChem BioAssay by several laboratories.
